Active and inactive are the calls of the source. No cut-off for these calls is given here.
Legend:
Ramos [1] = assay: Antiproliferative activity against human Ramos cells at 40 uM measured after 72 hrs by CCK-8 assay relative to control; type: functional; conditions: Homo sapiens, Ramos, 72 h
Outline: (§1)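 Ramos or Raji cells in RPMI-1640 with 10% FBS and 1% penicillin-streptomycin at 37 °C, 5% CO2. Seeded at 2000–3000 cells/well one day before compound addition. Exposure 72 h, then CCK-8 with absorbance at 450 nm. […] Single-point inhibition at 40 µM reported as mean ± standard deviation.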

Ramos [2] = assay: Antiproliferative activity against human Ramos cells measured after 72 hrs by CCK-8 assay; type: functional, cell-based; outline: as §1
Raji [3] = assay: Antiproliferative activity against human Raji cells measured after 72 hrs by CCK-8 assay; type: functional, cell-based; outline: as §1
[4] = molecular target: Tyrosine-protein kinase BTK (Homo sapiens, UniProt Q06187, C481S); assay: Inhibition of human recombinant full length N-terminal His tagged BTK C481S mutant expressed in baculovirus infected Sf9 cells using poly (Glu,Tyr) 4:1 as substrate measured after 60 mins in presence of ATP by ADP-Glo kinase assay
Chain of Tyrosine-protein kinase BTK (Homo sapiens, UniProt Q06187, C481S) (Q06187 2-659 C481S limits assumed): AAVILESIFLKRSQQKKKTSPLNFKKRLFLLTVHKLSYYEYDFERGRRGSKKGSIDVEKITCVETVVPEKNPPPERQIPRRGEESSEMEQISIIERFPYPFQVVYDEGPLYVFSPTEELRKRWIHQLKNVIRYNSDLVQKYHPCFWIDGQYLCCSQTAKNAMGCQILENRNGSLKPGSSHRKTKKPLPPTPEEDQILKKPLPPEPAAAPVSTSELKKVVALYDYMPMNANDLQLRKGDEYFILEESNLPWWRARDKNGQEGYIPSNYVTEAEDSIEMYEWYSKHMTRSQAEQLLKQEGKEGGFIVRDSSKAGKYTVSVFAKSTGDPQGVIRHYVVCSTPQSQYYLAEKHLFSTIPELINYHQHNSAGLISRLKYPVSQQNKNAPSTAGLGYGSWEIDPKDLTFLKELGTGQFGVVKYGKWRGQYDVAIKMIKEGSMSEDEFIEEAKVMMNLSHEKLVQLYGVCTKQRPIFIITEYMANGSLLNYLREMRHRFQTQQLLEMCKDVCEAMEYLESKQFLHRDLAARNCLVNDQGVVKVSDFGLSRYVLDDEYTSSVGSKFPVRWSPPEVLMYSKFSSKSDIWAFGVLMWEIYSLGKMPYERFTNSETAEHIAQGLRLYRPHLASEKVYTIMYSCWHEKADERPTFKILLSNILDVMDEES

Ramos [5] = assay: Induction of apoptosis in human Ramos cells assessed as early apoptotic cells at 0.1 uM measured after 15 mins by Annexin-V-APC staining-based flow cytometric analysis (reference value: 0.14 %); type: functional
Ramos [6] = assay: Induction of apoptosis in human Ramos cells assessed as necrotic cells at 0.1 uM measured after 15 mins by Annexin-V-APC staining-based flow cytometric analysis (reference value: 1.50 %); type: functional
Ramos [7] = assay: Induction of apoptosis in human Ramos cells assessed as viable cells at 1 uM measured after 15 mins by Annexin-V-APC staining-based flow cytometric analysis (reference value: 96.5 %); type: functional; conditions: 0.25 h, read-out: Activity
Ramos [8] = assay: Induction of apoptosis in human Ramos cells assessed as early apoptotic cells at 1 uM measured after 15 mins by Annexin-V-APC staining-based flow cytometric analysis (reference value: 0.14 %); type: functional
Ramos [9] = assay: Induction of apoptosis in human Ramos cells assessed as late apoptotic cells at 3 uM measured after 15 mins by Annexin-V-APC staining-based flow cytometric analysis (reference value: 1.85 %); type: functional
Ramos [10] = assay: Induction of apoptosis in human Ramos cells assessed as necrotic cells at 3 uM measured after 15 mins by Annexin-V-APC staining-based flow cytometric analysis (reference value: 1.50 %); type: functional
Ramos [11] = assay: Induction of apoptosis in human Ramos cells assessed as viable cells at 5 uM measured after 15 mins by Annexin-V-APC staining-based flow cytometric analysis (reference value: 96.5 %); type: functional; conditions: Homo sapiens, Ramos, 0.25 h; read-out: Activity
Ramos [12] = assay: Induction of apoptosis in human Ramos cells assessed as early apoptotic cells at 5 uM measured after 15 mins by Annexin-V-APC staining-based flow cytometric analysis (reference value: 0.14 %); type: functional
Raji [13] = assay: Induction of apoptosis in human Raji cells assessed as viable cells at 0.1 uM measured after 15 mins by Annexin-V-APC staining-based flow cytometric analysis (reference value: 97.5 %); type: functional; conditions: 0.25 h, read-out: Activity
Raji [14] = assay: Induction of apoptosis in human Raji cells assessed as necrotic cells at 0.1 uM measured after 15 mins by Annexin-V-APC staining-based flow cytometric analysis (reference value: 1.87 %); type: functional
Raji [15] = assay: Induction of apoptosis in human Raji cells assessed as necrotic cells at 1 uM measured after 15 mins by Annexin-V-APC staining-based flow cytometric analysis (reference value: 1.87 %); type: functional
Raji [16] = assay: Induction of apoptosis in human Raji cells assessed as necrotic cells at 3 uM measured after 15 mins by Annexin-V-APC staining-based flow cytometric analysis (reference value: 1.87 %); type: functional
Raji [17] = assay: Induction of apoptosis in human Raji cells assessed as late apoptotic cells at 5 uM measured after 15 mins by Annexin-V-APC staining-based flow cytometric analysis (reference value: 0.57 %); type: functional
Ramos [18] = assay: Cell cycle arrest in human Ramos cells assessed as accumulation at G0/G1 phase at 0.1 uM measured after 48 hrs by propidium iodide/RNase staining based flow cytometric analysis (reference value: 37.66 %); type: functional
Ramos [19] = assay: Cell cycle arrest in human Ramos cells assessed as accumulation at S phase at 0.1 uM measured after 48 hrs by propidium iodide/RNase staining based flow cytometric analysis (reference value: 56.35 %); type: functional
Ramos [20] = assay: Cell cycle arrest in human Ramos cells assessed as accumulation at G0/G1 phase at 1 uM measured after 48 hrs by propidium iodide/RNase staining based flow cytometric analysis (reference value: 37.66 %); type: functional
Ramos [21] = assay: Cell cycle arrest in human Ramos cells assessed as accumulation at G2/M phase at 1 uM measured after 48 hrs by propidium iodide/RNase staining based flow cytometric analysis (reference value: 5.98 %); type: functional
Ramos [22] = assay: Cell cycle arrest in human Ramos cells assessed as accumulation at G0/G1 phase at 5 uM measured after 48 hrs by propidium iodide/RNase staining based flow cytometric analysis (reference value: 37.66 %); type: functional
Raji [23] = assay: Cell cycle arrest in human Raji cells assessed as accumulation at G2/M phase at 0.1 uM measured after 48 hrs by propidium iodide/RNase staining based flow cytometric analysis (reference value: 18.14 %); type: functional
Raji [24] = assay: Cell cycle arrest in human Raji cells assessed as accumulation at S phase at 1 uM measured after 48 hrs by propidium iodide/RNase staining based flow cytometric analysis (reference value: 33.18 %); type: functional
Raji [25] = assay: Cell cycle arrest in human Raji cells assessed as accumulation at G0/G1 phase at 5 uM measured after 48 hrs by propidium iodide/RNase staining based flow cytometric analysis (reference value: 48.68 %); type: functional
[26] = molecular target: T1, Tyrosine-protein kinase BTK (Homo sapiens, UniProt Q06187); assay: Inhibition of BTK in anti-IgM-stimulated human Raji cells assessed as decrease in auto-phosphorylation at Y223 residue at 5 uM after 48 hrs by Western blot analysis; type: cell-based
T1 sequence (Q06187 whole entry): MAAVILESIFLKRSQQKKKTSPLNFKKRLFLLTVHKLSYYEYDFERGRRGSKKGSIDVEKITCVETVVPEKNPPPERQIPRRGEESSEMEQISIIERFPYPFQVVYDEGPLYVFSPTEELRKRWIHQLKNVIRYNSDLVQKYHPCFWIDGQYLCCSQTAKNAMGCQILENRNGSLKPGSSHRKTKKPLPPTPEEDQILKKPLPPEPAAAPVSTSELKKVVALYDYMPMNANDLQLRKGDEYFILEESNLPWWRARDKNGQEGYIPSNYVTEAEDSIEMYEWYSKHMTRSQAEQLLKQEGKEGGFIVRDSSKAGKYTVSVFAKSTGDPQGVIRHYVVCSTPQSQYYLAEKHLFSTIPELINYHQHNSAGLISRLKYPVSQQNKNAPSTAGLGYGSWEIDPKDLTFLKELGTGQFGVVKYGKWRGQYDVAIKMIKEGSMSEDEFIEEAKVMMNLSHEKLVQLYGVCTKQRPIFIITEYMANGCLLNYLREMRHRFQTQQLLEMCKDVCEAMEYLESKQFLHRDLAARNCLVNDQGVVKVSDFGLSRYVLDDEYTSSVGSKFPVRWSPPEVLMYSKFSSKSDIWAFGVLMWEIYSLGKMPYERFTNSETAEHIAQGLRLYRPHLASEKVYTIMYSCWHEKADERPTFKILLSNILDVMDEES
Outline: (§2)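 Cells were stimulated with anti-IgM and exposed to serial dilutions for 48 h. Lysis was in 2× Laemmli buffer with 2.5% β-mercaptoethanol at 4 °C for 15 min, then boiling for 5 min. Proteins were separated on 10% SDS-PAGE and moved to nitrocellulose. Blots were probed overnight (12–18 h, 4 °C) with phospho-BTK Tyr223, phospho-PLCγ2 Tyr1217 and β-actin antibodies (1:1000), then anti-rabbit HRP, with chemiluminescent detection.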

[27] = molecular target: T1, Tyrosine-protein kinase BTK; assay: Inhibition of BTK in anti-IgM-stimulated human Raji cells assessed as decrease in auto-phosphorylation at Y223 residue after 48 hrs by Western blot analysis; type: cell-based; outline: as §2

`CN1CCN(c2ccc(Nc3nc(-c4cccc(NC(=O)c5ccc(F)c(Cl)c5)c4)sc3C(N)=O)cc2)CC1` gave an inhibition at 40 µM (Ramos [1]) of 97.5%, an IC50 (Ramos [2]) of 4.83 µM and an IC50 (Raji [3]) of 6.23 µM. For the same molecule, the IC50 [4] was 0.061 µM, the Activity (Ramos [5]) was 0.072% and the Activity (Ramos [6]) was 1.61%. For the same molecule, the viability at 1 µM (Ramos [7]) was 95.7%, the Activity (Ramos [8]) was 0.051% and the Activity (Ramos [9]) was 6.43%. It also gave an Activity (Ramos [10]) of 6.17%, a viability at 5 µM (Ramos [11]) of 1.55% and an Activity (Ramos [12]) of 0.28%. For the same molecule, the viability at 0.1 µM (Raji [13]) was 97.8%, the Activity (Raji [14]) was 1.76% and the Activity (Raji [15]) was 1.88%. The Activity (Raji [16]) was 2.91%, the Activity (Raji [17]) was 67.7% and the Activity (Ramos [18]) was 40.13%. It also gave an Activity (Ramos [19]) of 51.54%, an Activity (Ramos [20]) of 55.48% and an Activity (Ramos [21]) of 11.39%. For the same molecule, the Activity (Ramos [22]) was 83.68%, the Activity (Raji [23]) was 19.33% and the Activity (Raji [24]) was 21.47%. For the same molecule, the Activity (Raji [25]) was 82.55%, the inhibition [26] was “Active” and the inhibition [27] was “Dose-dependent effect”.
